Laboratory results: ChEMBL document CHEMBL1177821, “Structure-activity relationships and hepatic safety risks of thiazole agonists of the thrombopoietin receptor” (Bioorg Med Chem Lett, 2010)
Blank lines part the entries; values can stand above or below the molecule they belong to. The source made the active and inactive calls. The rule behind the calls is not given here.

Columns and labels:
[1] = target: T1, Thrombopoietin receptor (Homo sapiens, UniProt P40238); experiment: Agonist activity at human TPO receptor expressed in murine BaF3 cells
T1 sequence (P40238 whole entry): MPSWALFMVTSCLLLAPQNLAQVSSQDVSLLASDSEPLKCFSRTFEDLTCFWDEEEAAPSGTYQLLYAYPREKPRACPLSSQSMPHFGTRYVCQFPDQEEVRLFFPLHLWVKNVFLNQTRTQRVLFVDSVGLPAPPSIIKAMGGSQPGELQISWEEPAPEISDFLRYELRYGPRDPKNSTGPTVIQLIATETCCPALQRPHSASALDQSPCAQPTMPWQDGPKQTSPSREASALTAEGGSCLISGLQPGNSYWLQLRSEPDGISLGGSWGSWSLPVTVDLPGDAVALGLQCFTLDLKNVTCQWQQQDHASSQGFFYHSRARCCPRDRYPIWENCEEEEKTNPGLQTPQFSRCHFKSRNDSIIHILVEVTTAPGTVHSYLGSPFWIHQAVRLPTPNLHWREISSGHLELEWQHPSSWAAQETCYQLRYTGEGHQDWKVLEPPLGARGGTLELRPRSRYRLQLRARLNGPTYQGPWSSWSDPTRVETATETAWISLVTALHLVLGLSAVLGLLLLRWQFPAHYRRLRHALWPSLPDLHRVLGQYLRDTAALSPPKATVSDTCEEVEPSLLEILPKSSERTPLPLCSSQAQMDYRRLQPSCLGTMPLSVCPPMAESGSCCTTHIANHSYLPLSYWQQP

[2] = tested on: Rattus norvegicus; experiment: Toxicity in rat assessed as elevation of AST level at 250 mg/kg, po; assay type: organism-based; set-up: dose 250 mg/kg, route oral; conditions: in vivo
How it was run: (§1)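 Single oral doses of 50, 250 or 500 mg/kg given to rats, each study with its own control group. Mean serum AST and ALT (IU/L) measured. Histopathology of liver also examined.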

[3] = AUC (0 to 24 hrs) in rat at 250 mg/kg, po; assay type: ADME, organism-based; set-up: time < 24 hr, dose 250 mg/kg, route oral; conditions: plasma
How it was run: (§2)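 Rats given single oral doses of 50, 250 or 500 mg/kg, with a separate vehicle control group in each study. Mean Cmax (µg/mL) and mean AUC0–24 (µg h/mL) taken as total (bound plus unbound) plasma concentrations.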

[4] = organism: Mus musculus; experiment: Increase of platelets level in human TPO receptor transgenic mouse measured after 6 days; assay type: functional, organism-based
How it was run: (§3)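 Human TPO receptor transgenic mice (knock-out/human knock-in of receptor exons 8–10, spanning the transmembrane domain) and wild-type mice given compound on days 0 and 1. Platelets counted on day 6.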

[5] = tested on: Rattus norvegicus; experiment: Toxicity in rat assessed as change in clinical pathology at 10 to 150 mg/kg, po after 4 days; assay type: organism-based; set-up: dose 10-150 mg/kg, route oral; conditions: in vivo, 96 h
How it was run: (§4)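 Rats dosed orally once daily for four days at 10, 50 or 150 mg/kg, four animals per dose. Clinical pathology including ALT and bilirubin checked on days 1 and 5. Histopathology examined.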

[6] = tested on: Rattus norvegicus; experiment: Toxicity in rat assessed as elevation of ALT level at 500 mg/kg, po; assay type: organism-based; set-up: dose 500 mg/kg, route oral; conditions: in vivo
How it was run: as §1

[7] = AUC (0 to 24 hrs) in rat at 500 mg/kg, po; assay type: ADME, organism-based; set-up: time < 24 hr, dose 500 mg/kg, route oral; conditions: plasma
How it was run: as §2

[8] = tested on: Rattus norvegicus; experiment: Toxicity in rat assessed as histopathological changes at 10 to 150 mg/kg, po after 4 days; assay type: organism-based; set-up: dose 10-150 mg/kg, route oral; conditions: in vivo, 96 h
How it was run: as §4

[9] = Cmax in rat at 500 mg/kg, po; assay type: ADME, organism-based; set-up: dose 500 mg/kg, route oral; conditions: in vivo
How it was run: as §2

[10] = tested on: Rattus norvegicus; experiment: Toxicity in rat assessed as elevation of AST level at 500 mg/kg, po; assay type: organism-based; set-up: dose 500 mg/kg, route oral; conditions: in vivo
How it was run: as §1

[11] = tested on: Rattus norvegicus; experiment: Toxicity in rat assessed as elevation of AST level at 50 mg/kg, po; assay type: organism-based; set-up: dose 50 mg/kg, route oral; conditions: in vivo
How it was run: as §1

[12] = Cmax in rat at 50 mg/kg, po; assay type: ADME, organism-based; set-up: dose 50 mg/kg, route oral; conditions: in vivo
How it was run: as §2

[13] = tested on: Rattus norvegicus; experiment: Toxicity in rat assessed as elevation of ALT level at 250 mg/kg, po; assay type: organism-based; set-up: dose 250 mg/kg, route oral; conditions: in vivo
How it was run: as §1

[14] = Cmax in rat at 250 mg/kg, po; assay type: ADME, organism-based; set-up: dose 250 mg/kg, route oral; conditions: in vivo
How it was run: as §2

[15] = tested on: Rattus norvegicus; experiment: Toxicity in rat assessed as elevation of ALT level at 50 mg/kg, po; assay type: organism-based; set-up: dose 50 mg/kg, route oral; conditions: in vivo
How it was run: as §1

[16] = AUC (0 to 24 hrs) in rat at 50 mg/kg, po; assay type: ADME, organism-based; set-up: time < 24 hr, dose 50 mg/kg, route oral; conditions: plasma
How it was run: as §2

[17] = organism: Mus musculus; experiment: Increase of platelets level in mouse measured after 6 days; assay type: functional, organism-based
How it was run: as §3

Compound: N#Cc1sc(NC(=O)c2cnc(N3CCC(C(=O)O)CC3)c(Cl)c2)nc1-c1ccc(F)c(C(F)(F)F)c1
EC50 [1]: > 898 nM

Compound: O=C(Nc1nc(-c2ccc(F)c(OCC(F)(F)F)c2)c(F)s1)c1cnc(N2CCC(C(=O)O)CC2)c(Cl)c1
EC50 [1]: 950 nM

Compound: O=C(Nc1nc(-c2ccc(F)c(Br)c2)c(F)s1)c1cnc(N2CCC(C(=O)O)CC2)c(Cl)c1
EC50 [1]: 670 nM

Compound: O=C(Nc1nc(-c2cccc(C(F)(F)F)c2F)cs1)c1cnc(N2CCC(C(=O)O)CC2)c(Cl)c1
Activity [2]: 2952 IU/L
AUC(0-t) at 24 h [3]: 832 µg·h/mL
EC50 [4]: 27 µg·h/mL
Activity [5]: Non-toxic
Activity [6]: 579 IU/L
AUC(0-t) at 24 h [7]: 1490 µg·h/mL
Activity [8]: Non-toxic
Cmax [9]: 84000 ng/mL
Activity [10]: 3495 IU/L
Activity [11]: 1937 IU/L
Cmax [12]: 20000 ng/mL
Activity [13]: 450 IU/L
Cmax [14]: 48000 ng/mL
Activity [15]: 442 IU/L
AUC(0-t) at 24 h [16]: 84 µg·h/mL
Activity [17]: inactive

Compound: O=C(Nc1nc(-c2ccc(Cl)c(Cl)c2)c(F)s1)c1cnc(N2CCC(C(=O)O)CC2)c(Cl)c1
EC50 [1]: > 1000 nM

Compound: O=C(Nc1ccn(-c2cccc(C(F)(F)F)c2F)n1)c1cnc(N2CCC(C(=O)O)CC2)c(Cl)c1
EC50 [1]: > 811 nM

Compound: CCOCc1cc(-c2nc(NC(=O)c3cnc(N4CCC(C(=O)O)CC4)c(Cl)c3)sc2F)ccc1F
EC50 [1]: > 970 nM

Compound: O=C(Nc1nc(-c2cccc(C(F)(F)F)c2F)c(F)s1)c1cnc(N2CCC(C(=O)O)CC2)c(Cl)c1
EC50 [1]: 702 nM

Continued, in another order:

EC50 [1]: 480 nM
Compound: O=C(Nc1nc(-c2ccc(F)c(Cl)c2)c(F)s1)c1cnc(N2CCC(C(=O)O)CC2)c(Cl)c1

EC50 [1]: 86 nM
Compound: O=C(Nc1nc(-c2ccc(F)c(C(F)(F)F)c2)c(Cl)s1)c1cnc(N2CCC(C(=O)O)CC2)c(Cl)c1

EC50 [1]: 100 nM
Compound: O=C(Nc1nc(-c2ccc(F)c(C(F)(F)F)c2)cs1)c1cnc(N2CCC(C(=O)O)CC2)c(Cl)c1

EC50 [1]: 574 nM
Compound: O=C(Nc1nc(-c2ccc(F)c(C(F)(F)F)c2)ns1)c1cnc(N2CCC(C(=O)O)CC2)c(Cl)c1

EC50 [1]: 58 nM
Compound: CC(C)Cc1cc(-c2nc(NC(=O)c3cnc(N4CCC(C(=O)O)CC4)c(Cl)c3)sc2F)ccc1F

EC50 [1]: 620 nM
Compound: O=C(Nc1nc(-c2ccc(F)c(OC(F)(F)F)c2)c(F)s1)c1cnc(N2CCC(C(=O)O)CC2)c(Cl)c1

EC50 [1]: 160 nM
Compound: CCc1sc(NC(=O)c2cnc(N3CCC(C(=O)O)CC3)c(Cl)c2)nc1-c1ccc(F)c(C(F)(F)F)c1

EC50 [1]: 220 nM
Compound: CCCCc1cc(-c2nc(NC(=O)c3cnc(N4CCC(C(=O)O)CC4)c(Cl)c3)sc2F)ccc1F

EC50 [1]: 130 nM
Compound: CCCc1sc(NC(=O)c2cnc(N3CCC(C(=O)O)CC3)c(Cl)c2)nc1-c1ccc(F)c(C(F)(F)F)c1

EC50 [1]: 66 nM
Compound: Cc1sc(NC(=O)c2cnc(N3CCC(C(=O)O)CC3)c(Cl)c2)nc1-c1ccc(F)c(C(F)(F)F)c1

EC50 [4]: 7 µg·h/mL
EC50 [1]: 89 nM
Compound: O=C(Nc1nc(-c2ccc(F)c(C(F)(F)F)c2)c(F)s1)c1cnc(N2CCC(C(=O)O)CC2)c(Cl)c1
Activity [5]: Non-toxic
Activity [8]: Non-toxic
Activity [17]: inactive
